Measurements reported in ChEMBL document CHEMBL1914395, “Design, synthesis, and biological evaluation of callophycin A and analogues as potential chemopreventive and anticancer agents” (Bioorg Med Chem, 2011).

These compounds were tested against T1, Aromatase (Homo sapiens, UniProt P11511) (assay: Inhibition of aromatase after 10 mins preincubation by plate reader relative to control). Conditions: not given.
T1 sequence (P11511 whole entry): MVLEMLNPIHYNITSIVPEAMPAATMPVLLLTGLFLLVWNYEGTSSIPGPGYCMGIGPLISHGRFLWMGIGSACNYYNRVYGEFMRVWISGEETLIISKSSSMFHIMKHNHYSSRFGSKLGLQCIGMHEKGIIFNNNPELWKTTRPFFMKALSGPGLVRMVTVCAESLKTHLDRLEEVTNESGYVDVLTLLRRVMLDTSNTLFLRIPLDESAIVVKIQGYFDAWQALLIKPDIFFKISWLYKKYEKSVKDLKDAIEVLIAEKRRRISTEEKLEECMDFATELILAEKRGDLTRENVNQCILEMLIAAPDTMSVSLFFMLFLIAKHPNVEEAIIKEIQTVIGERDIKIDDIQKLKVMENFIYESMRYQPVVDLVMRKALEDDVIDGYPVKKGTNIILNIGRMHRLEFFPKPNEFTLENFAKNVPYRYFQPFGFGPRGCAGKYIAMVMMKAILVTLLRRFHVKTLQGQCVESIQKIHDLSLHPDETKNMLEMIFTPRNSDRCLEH
`COC(=O)[C@@H]1Cc2c([nH]c3ccccc23)CN1Cc1ccc(O)cc1` gave an IC50 of 57.4 µM.
Compound `COC(=O)[C@@H]1Cc2c([nH]c3ccccc23)CN1S(=O)(=O)c1ccc(C)cc1` has an IC50 of 63.2 µM.
Work on `O=C(O)[C@@H]1Cc2c([nH]c3ccccc23)CN1Cc1ccc(O)cc1` yielded an IC50 of 10.5 µM.

What follows are compounds tested against NAD(P)H dehydrogenase [quinone] 1 (Mus musculus) (UniProt Q64669) (assay: Induction of quinone reductase 1 activity in mouse Hepa-1c1c7 cells at 50 uM by MTT assay relative to untreated control). Conditions: not given.
Sequence of NAD(P)H dehydrogenase [quinone] 1 (Mus musculus) (Q64669 whole entry): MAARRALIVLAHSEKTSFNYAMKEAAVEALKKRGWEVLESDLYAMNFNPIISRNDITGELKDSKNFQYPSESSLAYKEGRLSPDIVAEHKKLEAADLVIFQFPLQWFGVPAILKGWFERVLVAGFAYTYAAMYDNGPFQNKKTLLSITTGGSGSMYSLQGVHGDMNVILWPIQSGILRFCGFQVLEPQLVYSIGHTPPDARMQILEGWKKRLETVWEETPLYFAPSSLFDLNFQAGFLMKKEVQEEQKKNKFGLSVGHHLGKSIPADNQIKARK
Assay type: cell-based
Procedure, shortened: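 Hepa 1c1c7 murine hepatoma cells treated with compound at 50 μM. QR1 measured by NADPH-dependent, menadiol-mediated reduction of MTT to formazan. Protein measured by crystal violet staining of identical plates. Specific activity is nmol formazan per mg protein per min. Induction ratio is treated versus DMSO-treated control.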
Work on `COC(=O)[C@@H]1Cc2c([nH]c3ccccc23)CN1Cc1ccc(O)cc1` yielded a Ratio of 1.3.
With `COC(=O)[C@@H]1Cc2c([nH]c3ccccc23)CN1S(=O)(=O)c1ccc(C)cc1` the Ratio was 1.3.
In the case of `O=C(O)[C@@H]1Cc2c([nH]c3ccccc23)CN1Cc1ccc(O)cc1`, the Ratio is reported as 1.7.

These compounds were tested on MCF7 (assay: Antiproliferative activity against human MCF7 cells after 72 hrs by SRB assay). Conditions: MCF7, 72 h.
Assay type: functional, cell-based
Procedure, shortened: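 MCF7 cells, 1 × 10^4 per well, plated directly onto compounds and incubated 72 h at 37°C, 5% CO2. Fixed with 10% TCA, stained with 0.4% SRB in 1% acetic acid. Bound dye dissolved in 10 mM Tris pH 10.0, absorbance read at 515 nm. Survival expressed relative to DMSO-treated controls.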
In the case of `COC(=O)[C@@H]1Cc2c([nH]c3ccccc23)CN1S(=O)(=O)c1ccc(C)cc1`, the IC50 is reported as 37 µM.

The compounds below were run on HEK293 (assay: Inhibition of TNF-alpha-induced NFkappaB activation in human HEK293 cells at 50 uM after 6 hrs by luciferase assay relative to control). Conditions: not given.
Assay type: cell-based
Procedure, shortened: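 Cells incubated 6 h with TNFα plus test compound, then luciferase activity measured. Results expressed as percent of TNFα-treated control. Screening concentration 50 μM.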
For `COC(=O)[C@@H]1Cc2c([nH]c3ccccc23)CN1Cc1ccc(O)cc1`, the inhibition was 47.8%.
In the case of `COC(=O)[C@@H]1Cc2c([nH]c3ccccc23)CN1S(=O)(=O)c1ccc(C)cc1`, the inhibition is reported as 6%.
With `O=C(O)[C@@H]1Cc2c([nH]c3ccccc23)CN1Cc1ccc(O)cc1` the inhibition was 55%.

These compounds were tested against T2, Nitric oxide synthase, inducible (Mus musculus) (UniProt P29477) (assay: Inhibition of iNOS-mediated nitric oxide production in LPS-stimulated mouse RAW 264.7 cells at 50 uM pretreated 15 mins before LPS challenge measured after 20 hrs relative to control). Conditions: not given.
T2 sequence (whole entry): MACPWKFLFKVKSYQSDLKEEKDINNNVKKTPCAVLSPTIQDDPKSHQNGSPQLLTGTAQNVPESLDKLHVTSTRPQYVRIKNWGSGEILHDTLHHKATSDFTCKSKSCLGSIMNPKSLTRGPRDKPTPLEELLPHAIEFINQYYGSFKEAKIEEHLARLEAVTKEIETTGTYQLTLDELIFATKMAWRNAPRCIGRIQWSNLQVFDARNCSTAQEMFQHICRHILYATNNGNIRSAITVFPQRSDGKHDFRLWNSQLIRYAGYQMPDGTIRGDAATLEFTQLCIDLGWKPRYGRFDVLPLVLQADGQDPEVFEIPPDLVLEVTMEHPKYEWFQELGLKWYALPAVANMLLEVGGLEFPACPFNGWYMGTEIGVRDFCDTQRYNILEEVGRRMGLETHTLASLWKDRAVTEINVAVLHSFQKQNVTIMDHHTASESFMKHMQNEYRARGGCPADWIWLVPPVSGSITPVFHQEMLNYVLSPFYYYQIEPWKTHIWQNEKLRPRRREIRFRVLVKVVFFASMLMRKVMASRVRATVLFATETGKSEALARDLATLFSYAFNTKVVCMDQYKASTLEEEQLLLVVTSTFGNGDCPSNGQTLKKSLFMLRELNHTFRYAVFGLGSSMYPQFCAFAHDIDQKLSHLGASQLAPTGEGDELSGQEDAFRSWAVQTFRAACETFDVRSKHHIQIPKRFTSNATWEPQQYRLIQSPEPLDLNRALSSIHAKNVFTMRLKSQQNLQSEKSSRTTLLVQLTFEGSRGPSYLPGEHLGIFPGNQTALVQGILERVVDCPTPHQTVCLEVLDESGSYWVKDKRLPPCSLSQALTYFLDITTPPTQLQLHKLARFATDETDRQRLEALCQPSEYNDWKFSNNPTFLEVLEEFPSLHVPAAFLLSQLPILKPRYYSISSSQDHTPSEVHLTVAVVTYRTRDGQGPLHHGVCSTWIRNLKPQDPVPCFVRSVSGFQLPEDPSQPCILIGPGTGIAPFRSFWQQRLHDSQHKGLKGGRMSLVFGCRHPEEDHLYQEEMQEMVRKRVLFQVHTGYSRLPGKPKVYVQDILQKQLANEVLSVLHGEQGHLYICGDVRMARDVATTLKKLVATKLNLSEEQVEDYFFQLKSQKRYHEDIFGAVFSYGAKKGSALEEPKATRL
Assay type: cell-based
Procedure, shortened: (§1)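 RAW 264.7 cells cultured 24 h at 37°C, then given serially diluted compounds for 15 min before LPS (1 μg/mL) for 20 h. Nitrite in the medium measured with Griess reagent at 540 nm against a sodium nitrite standard curve. Cytotoxicity checked by SRB under the same conditions.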
Compound `COC(=O)[C@@H]1Cc2c([nH]c3ccccc23)CN1Cc1ccc(O)cc1` has an inhibition of 62.1%.
Work on `COC(=O)[C@@H]1Cc2c([nH]c3ccccc23)CN1S(=O)(=O)c1ccc(C)cc1` yielded an inhibition of 73.8%.
`O=C(O)[C@@H]1Cc2c([nH]c3ccccc23)CN1Cc1ccc(O)cc1` was tested, and the inhibition was 16%.

The compounds below were run against T3, Nitric oxide synthase, inducible (Mus musculus, UniProt P29477) (assay: Inhibition of iNOS-mediated nitric oxide production in LPS-stimulated mouse RAW 264.7 cells pretreated 15 mins before LPS challenge measured after 20 hrs relative to control). Conditions: not given.
T3 sequence (P29477 whole entry): T2 sequence (whole entry)
Assay type: cell-based
Procedure, shortened: as §1
With `COC(=O)[C@@H]1Cc2c([nH]c3ccccc23)CN1Cc1ccc(O)cc1` the IC50 was 38.8 µM.
Work on `COC(=O)[C@@H]1Cc2c([nH]c3ccccc23)CN1S(=O)(=O)c1ccc(C)cc1` yielded an IC50 of 22.6 µM.

What follows are compounds tested against NAD(P)H dehydrogenase [quinone] 1 (Mus musculus) (UniProt Q64669) (assay: Induction of quinone reductase 1 activity in mouse Hepa-1c1c7 cells assessed as cell survival at 50 uM by MTT assay relative to control). Conditions: not given.
Assay type: cell-based
`COC(=O)[C@@H]1Cc2c([nH]c3ccccc23)CN1Cc1ccc(O)cc1` gave a Survival of 91.7%.
With `COC(=O)[C@@H]1Cc2c([nH]c3ccccc23)CN1S(=O)(=O)c1ccc(C)cc1` the Survival was 61%.
`O=C(O)[C@@H]1Cc2c([nH]c3ccccc23)CN1Cc1ccc(O)cc1` showed a Survival of 88.3%.

What follows are compounds tested on HEK293 (assay: Inhibition of TNF-alpha-induced NFkappaB activation in human HEK293 cells assessed as cell survival at 50 uM after 6 hrs by luciferase assay relative to control). Conditions: not given.
Assay type: cell-based
For `COC(=O)[C@@H]1Cc2c([nH]c3ccccc23)CN1Cc1ccc(O)cc1`, the Survival was 96%.
`COC(=O)[C@@H]1Cc2c([nH]c3ccccc23)CN1S(=O)(=O)c1ccc(C)cc1` gave a Survival of 171%.
For `O=C(O)[C@@H]1Cc2c([nH]c3ccccc23)CN1Cc1ccc(O)cc1`, the Survival was 102%.

What follows are compounds tested against T2, Nitric oxide synthase, inducible (Mus musculus) (assay: Inhibition of iNOS-mediated nitric oxide production in LPS-stimulated mouse RAW 264.7 cells assessed as cell survival at 50 uM pretreated 15 mins before LPS challenge measured after 20 hrs relative to control). Conditions: not given.
Assay type: cell-based
Procedure, shortened: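 RAW 264.7 cells were incubated at 37°C, 5% CO2 for 24 h. They were then exposed to compound for 15 min before LPS (1 μg/mL) was added for 20 h. Cytotoxicity was measured by SRB staining under the same conditions. Survival is expressed as % relative to vehicle-treated controls at 50 μM.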
`COC(=O)[C@@H]1Cc2c([nH]c3ccccc23)CN1Cc1ccc(O)cc1` showed a Survival of 75.5%.
In the case of `COC(=O)[C@@H]1Cc2c([nH]c3ccccc23)CN1S(=O)(=O)c1ccc(C)cc1`, the Survival is reported as 116%.
`O=C(O)[C@@H]1Cc2c([nH]c3ccccc23)CN1Cc1ccc(O)cc1` gave a Survival of 90.3%.

What follows are compounds tested against T1, Aromatase (assay: Inhibition of aromatase at 50 uM after 10 mins preincubation by plate reader relative to control). Conditions: not given.
Procedure, shortened: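 CYP19 enzyme. Compound pre-incubated 10 min with an NADPH-regenerating system (NADP+, glucose 6-phosphate, G6PDH, MgCl2, albumin) in 50 mM potassium phosphate pH 7.4. Enzyme and 0.4 μM dibenzylfluorescein substrate then added, 30 min at 37 °C. Quenched with 2 N NaOH and incubated a further 2 h at 37 °C. Fluorescence read at ex 485/em 530 nm. Compound tested at 50 μM.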
`COC(=O)[C@@H]1Cc2c([nH]c3ccccc23)CN1Cc1ccc(O)cc1` was tested, and the inhibition at 50 µM was 46.1%.
For `COC(=O)[C@@H]1Cc2c([nH]c3ccccc23)CN1S(=O)(=O)c1ccc(C)cc1`, the inhibition at 50 µM was 41.7%.
In the case of `O=C(O)[C@@H]1Cc2c([nH]c3ccccc23)CN1Cc1ccc(O)cc1`, the inhibition at 50 µM is reported as 57.9%.

These compounds were tested on MCF7 (assay: Antiproliferative activity against human MCF7 cells assessed as survival at 50 uM after 72 hrs by SRB assay relative to control). Conditions: MCF7, 72 h, read-out: Survival.
Assay type: functional
Procedure, shortened: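 MCF7 cells (1 × 10^4 per well) were plated onto compound and kept at 37°C, 5% CO2 for 72 h. Cells were fixed in 10% TCA for 30 min and stained with 0.4% SRB in 1% acetic acid for 30 min. Bound dye was dissolved in 10 mM Tris (pH 10.0) and read at 515 nm. Survival is given as % of DMSO-treated controls, screened at 50 μM.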
`COC(=O)[C@@H]1Cc2c([nH]c3ccccc23)CN1Cc1ccc(O)cc1` was tested, and the viability at 50 µM was 94.7%.
`COC(=O)[C@@H]1Cc2c([nH]c3ccccc23)CN1S(=O)(=O)c1ccc(C)cc1` showed a viability at 50 µM of 19%.
`O=C(O)[C@@H]1Cc2c([nH]c3ccccc23)CN1Cc1ccc(O)cc1` showed a viability at 50 µM of 85.2%.
